Assay results pooled from the literature.
Target: Tyrosine-protein kinase HCK (HCK, Homo sapiens, UniProt P08631)

NS(=O)(=O)c1cc(NC(=O)C2(c3ccccc3Cl)CC2)ccc1Oc1cccc(Cl)c1
remaining binding (cell-free assay; competition with immobilised ligand; 1 µM): 89%

Cc1cnc(NC2CCOCC2)nc1-n1cnc(C(=O)NC(CN)c2cc(F)cc(Cl)c2)c1 (stereo not shown)
remaining activity (enzyme activity; inhibitor; radiometric; 1 µM): 101%

Cc1cc(NC(=O)c2cccc(S(F)(F)(F)(F)F)c2)cc(-n2ccn3nc(-c4cccnc4)cc23)c1
remaining binding (cell-free assay; competition with immobilised ligand; 1 µM): 98.7%

CNC(=O)c1cc2c(Oc3ccc(NC(=O)C4(C(=O)Nc5ccc(F)cc5)CC4)cc3)ccnc2cc1OC
inhibition (enzyme activity; inhibitor; radiometric; 1 µM): 98%

CCN(CC)CCNC(=O)c1c(C)[nH]c(/C=C2\C(=O)Nc3ccc(F)cc32)c1C
inhibition (enzyme activity; inhibitor; 10 µM): 92%

COc1cc2ncnc(Nc3ccc(Oc4ccccc4)cc3C)c2cc1OC
inhibition (enzyme activity; inhibitor; 1 µM): 91%

CC/C(=N\NC(=O)NCc1cccc(O)c1)c1ccc(O)c(C)c1O
inhibition (enzyme activity; inhibitor; 0.1 µM): 6.1%

O=C(Nc1cccnn1)N1CC(C/C=C/c2cncc(Oc3ccc(C(F)(F)F)cn3)n2)C1
remaining binding (cell-free assay; competition with immobilised ligand; 1 µM): 100%

CN(C)C1CCN(CC#Cc2nn(C3CCCC3)c3nc(NCc4ccccc4)ncc23)C1 (stereo not shown)
inhibition (enzyme activity; inhibitor; FRET; 10 µM): 19%

CS(=O)(=O)CCNCc1ccc(-c2ccc3ncnc(Nc4ccc(OCc5cccc(F)c5)c(Cl)c4)c3c2)o1
remaining signal (cell-free assay; 0.5 µM): 86.5%

Cc1ccc(Nc2nccc(N(C)c3ccc4c(C)n(C)nc4c3)n2)cc1S(N)(=O)=O
inhibition (enzyme activity; inhibitor; 0.3 µM): 21%

CC(=O)c1c(NS(C)(=O)=O)c2cc(-c3ccc(Cl)cc3)c(-c3ccc(Cl)cc3Cl)nc2n(C)c1=O
remaining binding (cell-free assay; competition with immobilised ligand; 1 µM): 100%

N#CCCc1ccc2c(c1)-c1[nH]c3ccc([N+](=O)[O-])cc3c1CC(=O)N2
remaining signal (cell-free assay; 0.5 µM): 63.8%

COc1cc(Cl)c(C(=O)N[C@@H](CN[C@H]2CC[C@@H](N)CC2)Cc2ccc(C#N)cc2)cc1-c1ccc(CN[C@H](C)c2ccc(C)cc2)o1
remaining activity (enzyme activity; inhibitor; 1 µM): 99%

COc1ccc2c(c1)O[C@H](c1ccc(OC)c(OC)c1)C[C@@H]2NC(=O)C1(c2ccc3c(c2)OC(F)(F)O3)CC1
remaining binding (cell-free assay; competition with immobilised ligand; 1 µM): 100%

Cc1ccc(NC(=O)c2ccc(C)c(C(F)(F)F)c2)cc1C#Cc1nn(C2CCC(O)CC2)c2ncnc(N)c12 (stereo not shown)
remaining activity (enzyme activity; inhibitor; 10 µM): -1%

Cc1c(NC(=O)c2cc(C(N)=O)nc3cc(F)ccc23)c(C(F)(F)F)nn1Cc1ccc(C#N)cc1
remaining binding (cell-free assay; competition with immobilised ligand; 1 µM): 69%

COc1cc(Nc2c(C#N)cnc3cc(OCCCN4CCN(C)CC4)c(OC)cc23)c(Cl)cc1Cl
remaining signal (cell-free assay; 0.5 µM): 11.9%

Cc1sc(C(=O)NC2COC2)cc1-n1cc(NC(=O)Nc2c(F)cccc2Cl)cn1
remaining activity (enzyme activity; inhibitor; 10 µM): 95%

Nc1ncnc2occ(-c3ccc(NC(=O)Nc4cc(C(F)(F)F)ccc4F)cc3)c12
remaining signal (cell-free assay; 20 µM): 0.2%

CN(C(=O)c1ccccc1)c1cc(N(C)c2ccc3c(c2)CCc2ccc(C(=O)NCCN4CCOCC4)cc2C3=O)ccc1F
remaining binding (cell-free assay; competition with immobilised ligand; 1 µM): 100%

CC(C)(C)c1nc2c(s1)c1nc(N)ncc1c1ccc(NS(=O)(=O)c3c(F)cccc3F)c(F)c12
remaining activity (enzyme activity; inhibitor; radiometric; 1 µM): 82%

COc1cc2ncnc(Nc3ccc(F)c(Cl)c3)c2cc1OCCCN1CCOCC1
remaining signal (cell-free assay; 0.5 µM): 73.3%

CC(=O)N1CCC(c2ccc(C(=O)NC(=N)N)cc2C(F)(F)F)CC1
remaining binding (cell-free assay; competition with immobilised ligand; 1 µM): 100%

O=C(Nc1cnn(-c2csc(C(=O)NC3COC3)c2)c1)Nc1c(F)cccc1Cl
remaining activity (enzyme activity; inhibitor; 5 µM): 91.3%
